Data published in ChEMBL document CHEMBL1152202, “Synthesis and biological evaluation of helicid analogues as mushroom tyrosinase inhibitors” (Bioorg Med Chem Lett, 2008).
Activity calls are given as the source filed them. No cut-off for these calls is given here.

Legend:
[1] = biological target: T1, Tyrosinase (Agaricus bisporus) (UniProt O42713); experiment: Inhibition of mushroom tyrosinase assessed as 3,4-dihydroxy-L-phenylalanine oxidation at 0.1 mM
T1 sequence (whole entry): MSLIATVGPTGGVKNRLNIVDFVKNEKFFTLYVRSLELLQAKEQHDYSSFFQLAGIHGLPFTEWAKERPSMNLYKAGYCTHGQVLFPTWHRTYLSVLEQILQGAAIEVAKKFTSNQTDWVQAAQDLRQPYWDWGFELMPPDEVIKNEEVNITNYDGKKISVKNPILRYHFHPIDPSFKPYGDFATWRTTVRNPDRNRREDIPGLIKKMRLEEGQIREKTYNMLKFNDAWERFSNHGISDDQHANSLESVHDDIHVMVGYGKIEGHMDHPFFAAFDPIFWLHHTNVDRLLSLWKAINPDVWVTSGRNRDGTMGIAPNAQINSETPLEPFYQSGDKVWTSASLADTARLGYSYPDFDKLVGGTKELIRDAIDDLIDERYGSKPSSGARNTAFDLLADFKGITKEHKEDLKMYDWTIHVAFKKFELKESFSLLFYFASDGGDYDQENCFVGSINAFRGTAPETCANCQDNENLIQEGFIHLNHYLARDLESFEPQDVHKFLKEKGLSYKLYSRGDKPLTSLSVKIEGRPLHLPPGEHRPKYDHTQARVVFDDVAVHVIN
In short: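 Mushroom tyrosinase was the enzyme source. Activity was reported as IC50 in mM, with compounds tested up to 3.0 mM, and as percent inhibition at 0.1 mM. Values are means of three separate experiments.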

Tyrosinase = biological target: T2, Tyrosinase (Agaricus bisporus, UniProt O42713); experiment: Inhibition of mushroom tyrosinase assessed as 3,4-dihydroxy-L-phenylalanine oxidation
T2 sequence (O42713 whole entry): T1 sequence (whole entry)

Mus musculus [2] = experiment: Toxicity in mouse assessed by autopsy at 1200 mg/kg, po administered as single gavage dose after 20 days; assay type: organism-based; design: dose 1200 mg/kg, route oral; conditions: in vivo, 480 h
In short: (§1)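 Acute oral toxicity in mice: one 1200 mg/kg dose given by gavage. Clinical symptoms and mortality were followed for 20 days. Animals were autopsied at the end of the 20-day period, and organs were examined for gross changes.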

Mus musculus [3] = experiment: Toxicity in mouse assessed as mortality at 1200 mg/kg, po administered as single gavage dose after 20 days; assay type: organism-based; design: dose 1200 mg/kg, route oral; conditions: in vivo, 480 h; in short: as §1

SMILES	Activity [1]	IC50 (Tyrosinase) [µM]	inhibition [1] [%]	Activity (Mus musculus [2])	Activity (Mus musculus [3])
OC[C@H]1O[C@@H](Oc2ccc(O)cc2)[C@H](O)[C@@H](O)[C@@H]1O	inactive				
CC(=O)OC[C@H]1O[C@@H](O[C@H]2[C@H](OC(C)=O)[C@@H](OC(C)=O)[C@H](Oc3ccc(C=O)cc3)O[C@@H]2COC(C)=O)[C@H](OC(C)=O)[C@@H](OC(C)=O)[C@H]1OC(C)=O		> 3000	5		
CC(=O)OC[C@H]1O[C@@H](Oc2ccc(C=O)cc2)[C@H](OC(C)=O)[C@@H](OC(C)=O)[C@@H]1OC(C)=O	inactive	> 3000			
CC(=O)O[C@H]1[C@@H](OC(C)=O)[C@H](Oc2ccc(C=O)cc2)O[C@H](CO)[C@H]1OC(C)=O	inactive	> 3000			
CC1(C)O[C@@H]2[C@H](O)[C@@H](CO)O[C@@H](Oc3ccc(C=O)cc3)[C@@H]2O1		620	13		
COc1ccc(/C=C/C(=O)O)cc1			22		
O=Cc1ccc(O)cc1 [4-HYDROXYBENZALDEHYDE]		1120	15		
O=Cc1ccc(O[C@@H]2O[C@H](COC(c3ccccc3)(c3ccccc3)c3ccccc3)[C@@H](O)[C@@H](O)[C@H]2O)cc1	inactive	> 3000			
O=Cc1ccc(O[C@@H]2OC[C@@H](OC(=O)c3ccccc3)[C@@H](OC(=O)c3ccccc3)[C@H]2OC(=O)c2ccccc2)cc1	inactive	> 3000			
O=Cc1ccc(O[C@@H]2O[C@H](CO)[C@@H](O)[C@@H](O)[C@H]2O)cc1 [HELICIDE]		2540	10		
O=Cc1ccc(O[C@@H]2O[C@@H]3CO[C@@H](c4ccccc4)O[C@H]3[C@@H](O)[C@H]2O)cc1		52	77	Non-toxic	Non-toxic
O=Cc1ccc(O[C@@H]2O[C@H](CO)[C@@H](O)[C@H](O)[C@H]2O)cc1		940	30	Non-toxic	Non-toxic
COP(=O)(OC)OC[C@H]1O[C@@H](Oc2ccc(C=O)cc2)[C@H](O)[C@H](O)[C@@H]1O		430	24		
O=Cc1ccc(O[C@@H]2OC[C@@H](O)[C@@H](O)[C@H]2O)cc1		280	42		
